Measurements of several laboratories.
Protocols differ between the studies behind these lines.
Target: Serine/threonine-protein kinase D1 (PRKD1, Homo sapiens, UniProt Q15139)
Residues used in one study (Q15139 1-912): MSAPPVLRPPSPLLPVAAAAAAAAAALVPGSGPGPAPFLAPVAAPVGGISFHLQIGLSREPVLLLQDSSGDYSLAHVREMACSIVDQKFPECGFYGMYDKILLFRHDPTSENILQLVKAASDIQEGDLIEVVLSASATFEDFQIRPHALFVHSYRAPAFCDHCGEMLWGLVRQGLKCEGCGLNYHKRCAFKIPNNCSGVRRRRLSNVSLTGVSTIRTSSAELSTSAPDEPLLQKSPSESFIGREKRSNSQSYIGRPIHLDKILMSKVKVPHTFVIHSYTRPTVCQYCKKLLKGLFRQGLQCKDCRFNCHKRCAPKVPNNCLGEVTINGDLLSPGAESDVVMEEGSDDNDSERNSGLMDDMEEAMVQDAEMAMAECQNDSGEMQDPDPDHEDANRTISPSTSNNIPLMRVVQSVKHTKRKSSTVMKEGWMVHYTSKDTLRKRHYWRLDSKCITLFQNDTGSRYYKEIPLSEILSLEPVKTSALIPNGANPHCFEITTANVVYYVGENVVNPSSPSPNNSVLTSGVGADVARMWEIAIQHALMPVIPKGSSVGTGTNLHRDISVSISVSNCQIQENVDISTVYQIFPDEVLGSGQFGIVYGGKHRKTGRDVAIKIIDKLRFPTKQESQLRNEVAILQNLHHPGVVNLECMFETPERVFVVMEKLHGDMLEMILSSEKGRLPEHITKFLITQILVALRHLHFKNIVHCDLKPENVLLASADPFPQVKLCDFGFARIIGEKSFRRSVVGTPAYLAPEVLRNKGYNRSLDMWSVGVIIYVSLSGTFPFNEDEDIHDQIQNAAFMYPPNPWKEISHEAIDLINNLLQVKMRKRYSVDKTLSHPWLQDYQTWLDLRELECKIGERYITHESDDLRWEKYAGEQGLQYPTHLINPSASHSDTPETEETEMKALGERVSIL

SMILES	assay	conditions	remaining binding
CN(C)c1nccc(-c2cnc3ncccn23)n1	binding	1 µM	61%
CC1=C(C#N)C(c2ccc3c(c2)c(NC(=O)c2ccccc2C)nn3C)C(C#N)=C(C)N1	cell-free assay, competition with immobilised ligand	1 µM	92%
c1cnn2ncc(-c3ccnc(N4CCC45COC5)n3)c2c1	binding	1 µM	87%
CCN1CCN(Cc2ccc(C(=O)Nc3ccc(C)c(Oc4ccc5c(c4)CC(=O)N5)c3)cc2C(F)(F)F)CC1	binding, competition with immobilised ligand	1 µM	96%
COc1cnc(Nc2cccc(S(N)(=O)=O)c2)nc1N1CCN(c2ccccc2)C(=O)C1	binding, competition with immobilised ligand	1 µM	100%
c1cncc(-c2cccc(Nc3nccc(NC4CCCCC4)n3)c2)c1	binding, competition with immobilised ligand	10 µM	11%
O=C(c1ccc(Nc2ncc(Cl)c(-c3cc4ccccc4s3)n2)cc1)N1CCC(N2CCCC2)CC1	binding, competition with immobilised ligand	1 µM	28%
O=C(Nc1c[nH]nc1C(=O)NC1CCNCC1)c1cc(F)cc(F)c1	binding, competition with immobilised ligand	1 µM	94%
CN(C)c1ncc(F)c(-c2cnn3ncccc23)n1	binding	1 µM	100%
CN([C@@H]1CCc2c(CC(=O)O)c3cc(S(C)(=O)=O)ccc3n2C1)S(=O)(=O)c1ccc(F)cc1	cell-free assay, competition with immobilised ligand	1 µM	75%
COc1cnc(Nc2cccc(S(N)(=O)=O)c2)nc1N1CCN(c2ccccc2)CC1	binding, competition with immobilised ligand	1 µM	100%
N[C@H]1CCN(c2nccc(-c3cnn4ncccc34)n2)C1	binding	1 µM	65%
CS(=O)(=O)N1CCCC(NC(=O)[C@H](CCC2CCCCC2)NC(=O)c2ccc(CNC(=O)c3cnc4ccccn34)cc2)C1 (some centres unmarked)	cell-free assay, competition with immobilised ligand	0.1 µM	93%
CN(C)c1nccc(-c2cnn3ncccc23)n1	binding	1 µM	57%
C[C@H](c1ccnc(Nc2nc3ccc(-c4cc(N(C)C)ncn4)cc3[nH]2)c1)N1CCN(C(=O)CC(F)(F)F)CC1	cell-free assay, competition with immobilised ligand	0.1 µM	100%
COc1ccnn2ncc(-c3ccnc(N(C)C)n3)c12	binding	1 µM	100%
CC(=O)c1c(NS(C)(=O)=O)c2cc(-c3ccc(Cl)cc3)c(-c3ccc(Cl)cc3Cl)nc2n(C)c1=O	cell-free assay, competition with immobilised ligand	1 µM	100%
Nc1ncc2c(n1)-c1c([nH]c3ccc(C#CC4CC4)cc13)CCCC2	binding, competition with immobilised ligand	1 µM	100%
CO[C@@H](C)c1c(Nc2ccc([C@H](N(C)C(=O)C3CCS(=O)(=O)CC3)C(F)(F)F)cc2)cnc2cc(Cl)nn12	cell-free assay, competition with immobilised ligand	1 µM	100%
O=C(c1ccc(Nc2nccc(-c3cc4ccccc4s3)n2)cc1)N1CCC(N2CCCC2)CC1	binding, competition with immobilised ligand	1 µM	64%
